Data from ChEMBL document CHEMBL5357082, “Identification and Optimization of Small Molecule Pyrazolopyrimidine TLR7 Agonists for Applications in Immuno-oncology” (ACS Med Chem Lett, 2024).
Activity calls are given as the source filed them. The rule behind the calls is not given here.

Test system: Mus musculus
Assay: Immunostimulatory activity in nontumor bearing Balb/C mouse assessed as increase in IFNalpha production in serum at 0.5 to 1 mg/kg, iv measured after 2 hrs by ELISA
Format: functional, organism-based
Settings: dose 0.5-1 mg/kg
Procedure, shortened: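 Nontumor-bearing female Balb/C mice received a single 1 mg/kg dose. Serum IFNα was measured 2 h after administration, with N = 9 mice per group.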

CCC[C@@H](CCO)Nc1nc(N)nc2cnn(Cc3ncc(C4CCN(C5CCOCC5)CC4)cc3OC)c12
Activity: Active
